Assay [1] in a line: inhibitors of TNFa-induced NFkB p65 translocation, primary screen, imaging, HUVEC, MLSMR starter and 10KST1 sets (AID 438;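 active means inhibition above 20% together with a positive visual image hit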;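 further: compound added about 3h40 before a 20 min TNFalpha stimulation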;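 on inhibition: signal is the nuclear over cytoplasmic p65 intensity ratio per well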). To be noted: HUVEC TNFa-induced p65 nuclear translocation; cell count: measured here: nuclei count (cytotoxicity indicator), at 2.08 µM; inhibition: at 2 µM, stronger effect = higher value, 0% TNFa-plus-vehicle, 100% no-TNFa wells.
Assay [2] is described as follows: inhibitors of E-selectin induction by TNFa, primary screen, imaging, HUVEC, immunofluorescence, MLSMR starter and 10KST1 sets (AID 487;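 active means visually confirmed hit in the image check and inhibition above 20%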;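 on inhibition: signal is fraction of cell area covered by stained E-selectin grains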;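 on nuclei count: 100% = median nuclei count of all wells on the same plate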). Conditions: HUVEC TNFalpha-induced E-selectin immunofluorescence imaging, at 2 µM; inhibition: stronger effect = higher value; nuclei count: measured here: cell number, toxicity.
Assay [3] is described as follows: DUSP6 inhibitors restoring Erk phosphorylation by chemical complementation, primary imaging in DUSP6-transfected HeLa (AID 609;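 active means compounds giving at least 50% inhibition in the cell-based MKP-3 phosphatase rescue imaging test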;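 on inhibition: phospho-Erk level distribution per well compared with pooled transfected vehicle control wells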). To be noted: HeLa MKP-3 transfected, phospho-Erk imaging KS statistic, at 10 µM, cells stimulated with TPA for 15 min.
The target of assay [4] is Dual specificity protein phosphatase 6 (Homo sapiens) (UniProt Q16828). The assay is described as above. Conditions: HeLa MKP-3 transfected, phospho-Erk imaging KS statistic; at 10 µM; stronger effect = higher value; cells stimulated with TPA for 15 min.
Assay [5] addresses Voltage-gated potassium channel subunit beta-2 (Rattus norvegicus) (UniProt P62483). Nature of the assay: KvBeta enzyme negative modulators, primary screen, biochemical, NADPH fluorescence (AID 622;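 active means fluorescence slope higher than the sample average by over 3 SD, cut at about -0.22 in these data, passing the limit was not always enough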;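 further: slope of raw intensity against log time taken from 70 to 1610 s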). To be noted: recombinant KvBeta, 4-cyanobenzaldehyde reduction, at 10 µM, stronger effect = higher value.
Assay [6] shares this target. Nature of the assay: KvBeta positive modulators, primary screen, biochemical, NADPH fluorescence (AID 623;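 active means NADPH fluorescence slope more negative than the mean of all samples by about 3 SD, 99.7% confidence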;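 further: fluorescence intensity change per second fitted from 20 to 320 s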). Conditions: Recombinant KvBeta, NADPH fluorescence decrease slope, 10 min; at 10 µM; stronger effect = lower value.
The target of assay [7] is Muscarinic acetylcholine receptor M4 (Homo sapiens) (UniProt P08173). Nature of the assay: compounds altering M4/GIRK thallium flux, either direction, primary screen, M4 allosteric agonist project, cell-based, HEK293 M4/GIRK, BTC-AM (AID 625;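 active means fluorescence slope after compound addition differing from the mean of all tested samples at 99.7% confidence, mostly higher but some lower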;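 further: thallium influx through GIRK channels coupled to M4 in HEK293 cells with BTC-AM dye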). Conditions: at 10 µM, actives lie on both sides. Put shortly: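 Material: M4/GIRK1/GIRK2 stable HEK293 cell line. Medium: pH 7.3 thallium assay buffer. Dosing: single compound concentration, 10 µM final. Schedule: 1 h dye loading, 2 min kinetic read. Measured by: kinetic fluorescence with BTC-AM dye. Read-out: post-addition slope, 15–24 s, of baseline-normalized fluorescence. Benchmarks: carbachol and DMSO controls.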

Assay [8] can be described thus: inhibitors of larval lipid processing in zebrafish, primary screen, whole organism, PED6 fluorescence, gall bladder and intestine (AID 686).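 Further: larvae 5 to 7 days old with five fish per well; signal comes from phospholipase A2 cleavage of quenched PED6 carried via bile; overnight exposure to compound and PED6 before scoring.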 To be noted: Zebrafish larvae PED6 lipid processing, fluorescence scoring; screened at 20 µM (by protocol). In a few lines:
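System: live zebrafish larvae aged 5-7 days, whole organism; measure: graded gall bladder and intestinal fluorescence inhibition per well; incubation: overnight exposure; reagent: ingested quenched lipid PED6 at 100 nM; signal: By-eye fluorescence microscopy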

Assay [9] can be described thus: inhibitors of Chlamydomonas gravitaxis, primary screen, whole organism, Chlamydomonas reinhardtii, WT vs cilia-less mutant, absorbance, 96-well (AID 463189;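 active means inhibition at or above 50% relative to wild type and mutant plate controls; inactive means inhibition below 50%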;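 further: 0% = wild type cc124 cells in DMSO and 100% = ciliumless bld1 mutant cells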). To be noted: OD600 absorbance, 2 days, at 10 µM, stronger effect = higher value.
[10] abbreviates: measured here: cell density z-score.
Where [11] appears, read: measured here: nuclear c-Myc green intensity z-score.
The mark [12] stands for this setting: measured here: nuclear pErk red intensity z-score, stronger effect = higher value.

Each structure is given as a SMILES string. Calls of active or inactive are those of the source.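 How the source made its calls, unless noted: active means a full or partial loss of lipid-probe fluorescence in the fish gall bladder, intestine or both, judged by eye; inactive means no fluorescence loss, or compound toxic to the fish.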

Voltage-gated potassium channel subunit beta-2 (Rattus norvegicus), sequence (P62483 whole entry, looked up): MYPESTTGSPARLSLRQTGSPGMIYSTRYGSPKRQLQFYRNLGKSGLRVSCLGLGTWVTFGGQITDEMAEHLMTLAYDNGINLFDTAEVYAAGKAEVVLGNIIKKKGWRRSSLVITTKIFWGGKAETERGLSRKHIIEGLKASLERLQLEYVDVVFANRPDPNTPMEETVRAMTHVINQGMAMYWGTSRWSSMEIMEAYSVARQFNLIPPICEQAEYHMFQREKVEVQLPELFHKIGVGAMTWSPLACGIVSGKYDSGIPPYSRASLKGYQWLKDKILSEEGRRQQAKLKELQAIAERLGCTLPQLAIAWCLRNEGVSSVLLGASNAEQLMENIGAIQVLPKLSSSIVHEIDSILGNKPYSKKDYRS
Muscarinic acetylcholine receptor M4 (Homo sapiens), sequence (P08173 whole entry, looked up): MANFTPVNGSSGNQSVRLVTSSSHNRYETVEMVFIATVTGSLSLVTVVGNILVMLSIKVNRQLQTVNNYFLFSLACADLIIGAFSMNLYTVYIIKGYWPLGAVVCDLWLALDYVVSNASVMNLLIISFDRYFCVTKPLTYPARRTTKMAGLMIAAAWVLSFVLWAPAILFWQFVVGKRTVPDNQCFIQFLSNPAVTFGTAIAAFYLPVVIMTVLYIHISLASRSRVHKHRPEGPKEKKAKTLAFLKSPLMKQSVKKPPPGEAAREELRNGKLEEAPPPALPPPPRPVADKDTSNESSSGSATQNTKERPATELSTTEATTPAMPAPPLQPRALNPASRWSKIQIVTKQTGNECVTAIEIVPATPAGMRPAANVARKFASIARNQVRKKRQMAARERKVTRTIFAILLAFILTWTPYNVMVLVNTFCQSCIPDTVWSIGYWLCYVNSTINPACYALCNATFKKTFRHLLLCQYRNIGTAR
Dual specificity protein phosphatase 6 (Homo sapiens), sequence (Q16828 whole entry, looked up): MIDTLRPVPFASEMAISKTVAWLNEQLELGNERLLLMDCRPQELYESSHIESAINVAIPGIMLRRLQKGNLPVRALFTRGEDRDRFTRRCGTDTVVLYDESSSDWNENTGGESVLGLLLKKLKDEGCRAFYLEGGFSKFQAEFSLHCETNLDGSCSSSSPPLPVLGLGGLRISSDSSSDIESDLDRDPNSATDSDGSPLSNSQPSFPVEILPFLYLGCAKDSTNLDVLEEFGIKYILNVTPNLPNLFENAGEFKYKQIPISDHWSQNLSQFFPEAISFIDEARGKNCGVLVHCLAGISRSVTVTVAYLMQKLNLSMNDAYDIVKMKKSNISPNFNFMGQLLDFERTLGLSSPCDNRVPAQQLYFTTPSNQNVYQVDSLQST

Consider `Cc1cc(C)n(-c2ncnc3sc(C)c(C)c23)n1`, for which the cell count in assay [1] is 577. Further, the inhibition (usually the relative decrease from the control value, in per cent) is -0.8% (inactive) in assay [1], -64.7% (inactive) in assay [2], 19.8% (inactive) in assay [4] and -1.64% (inactive) in assay [9]. In addition, in assay [2], the nuclei count was found to be 157%. Also, the results for the z-score in assay [3] (setting [10]), in [3] (setting [11]) and in assay [3] (setting [12]) were 0.455, 0.0261 and 1.38, respectively. Further, the results for the fluorescence slope in [5] and in [7] were -0.293 (inactive) and 0.00669 (inactive), respectively. For the same compound, the NADPH fluorescence slope in assay [6] is -3.5e-05 (inactive). Further, the compound was classed as inactive in assay [8].
Turning to `c1ccc2c(N3CCCCC3)nc(N3CCCCC3)nc2c1`, the cell count in assay [1] was 497. For the same compound, the inhibition in assay [1] was -2.8% (inactive); in assay [2], 20.7% (inactive); in assay [4], 1.9e-07% (inactive); in assay [9], 4.68% (inactive). For the same compound, the nuclei count in assay [2] turned out to be 159%. For the same compound, the z-score was -1.53 in assay [3] (setting [10]), 0.598 in assay [3] (setting [11]) and 1.04 in assay [3] (setting [12]). Further, the fluorescence slope was -0.388 (inactive) in assay [5] and 0.00468 (inactive) in assay [7]. Besides, the NADPH fluorescence slope in assay [6] was -3.5e-05 (inactive). The compound was classed as inactive in [8].
For the compound `Nc1nc2n(n1)C(c1cccs1)CC(c1ccc(F)cc1)N2` (stereo unspecified), in assay [1], the cell count turned out to be 385. Moreover, the inhibition in assay [1] is 5.4% (inactive); in [2], -40.7% (inactive); in assay [4], 5.65% (inactive); in [9], 0.994% (inactive). This compound yielded a nuclei count in assay [2] of 141%. The z-score in assay [3] (setting [10]) is 0.349; in [3] (setting [11]), 0.295; in assay [3] (setting [12]) it was -0.128. In addition, the fluorescence slope in assay [5] is -0.436 (inactive); in assay [7], 0.00473 (inactive). For the same compound, in assay [6], the NADPH fluorescence slope is -0.000111 (inactive). The compound was called inactive in assay [8].
For the compound `C/C(=N\O)c1c(C)c2ccccc2n1C`, the cell count in assay [1] came to 553. Further, the inhibition in assay [1] is -7.3% (inactive); in [2], -33% (inactive); in [4], 11.9% (inactive); in assay [9] it was 15.1% (inactive). This compound returned a nuclei count in assay [2] of 155%. In addition, the values for the z-score in assay [3] (setting [10]), in assay [3] (setting [11]) and in assay [3] (setting [12]) were 0.633, -0.875 and 0.794, respectively. In addition, the fluorescence slope is -0.374 (inactive) in [5] and 0.00461 (inactive) in assay [7]. For the same compound, the NADPH fluorescence slope in assay [6] is -3.2e-05 (inactive). In addition, in assay [8], the compound was called inactive.
In the case of `O=C1C=C(N2CCN(C3=CC(=O)CCC3)CC2)CCC1`, the cell count in [1] stood at 493. Further, the inhibition in assay [1] was -0.4% (inactive); in assay [2], 4.1% (inactive); in assay [4] it was -0.233% (inactive); in assay [9] it was -18.9% (inactive). Also, the nuclei count in [2] was determined as 100%. Also, the z-score was -1.82 in assay [3] (setting [10]), 2.6 in assay [3] (setting [11]) and 0.89 in [3] (setting [12]). The fluorescence slope was -0.469 (inactive) in [5] and 0.00636 (inactive) in assay [7]. In addition, in [6], the NADPH fluorescence slope was -6.9e-05 (inactive). Besides, the compound was called inactive in [8].
On to `COC(=O)/C=c1/s/c(=C(/C#N)C(=O)N2CCCCC2)n(-c2ccccc2)c1=O`, for which, in assay [1], the cell count stood at 585. For the same compound, the inhibition in assay [1] was -0.7% (inactive); in assay [2], -20.5% (inactive); in assay [4] it was -5.81% (inactive); in assay [9] it was 15.4% (inactive). In assay [2], this compound yielded a nuclei count of 90.8%. For the same compound, the results for the z-score in assay [3] (setting [10]), in [3] (setting [11]) and in assay [3] (setting [12]) were -0.699, 0.059 and 0.258, respectively. Besides, the fluorescence slope in assay [5] is -0.546 (inactive); in assay [7], 0.00519 (inactive). Further, the NADPH fluorescence slope in assay [6] was -1.7e-05 (inactive). Further, in assay [8], the call was inactive.
For `COc1ccc2[nH]cc(C(=O)CN(C)CCc3ccc(OC)c(OC)c3)c2c1`, the cell count in [1] was 516. Moreover, the inhibition is -15.4% (inactive) in assay [1], -59.5% (inactive) in assay [2], -14.6% (inactive) in assay [4] and -1.18% (inactive) in assay [9]. The nuclei count in assay [2] is 137%. The figures for the z-score in assay [3] (setting [10]), in assay [3] (setting [11]) and in [3] (setting [12]) were 0.922, -0.876 and 1.1, respectively. Also, the fluorescence slope in [5] is -0.476 (inactive); in [7], 0.00394 (inactive). Moreover, the NADPH fluorescence slope in assay [6] was -7.3e-05 (inactive). Besides, the result in [8] was inactive.
